experiment: Cytotoxicity against human U87MG cells after 24 hrs by MTT assay; type: functional, cell-based, U-87MG ATCC; settings: U-87 MG
In short: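 U87MG human glioblastoma cells were grown in EMEM with 10% FBS and 1% penicillin–streptomycin at 37 °C under humidified 5% CO₂, then seeded at 2 × 10³ cells/well. At about 50% confluence, cells were exposed to compounds at various concentrations (10 mmol/L DMSO stocks; DMSO control) for 24 h. MTT was then added for 3 h at 37 °C, formazan was dissolved in DMSO, and A540 was read. IC50 values are means of three experiments.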

SMILES | IC50 [µM]
COc1ccccc1C(=O)Nc1cn(-c2ccccc2)nc1-c1ccccc1 | 81
Cn1cc(NC(=O)CCCCCCCCCCCN)c(-c2ccccn2)n1 | 90
Cn1cc(NC(=O)CCCCCCCCCCO)c(-c2ccccn2)n1 | > 150
COc1ccccc1C(=O)Nc1cn(C)nc1-c1ccccn1 | 130
CCCCCCCCCCCC(=O)Nc1cn(C)nc1-c1ccccn1 | > 150
C[C@H](N)C(=O)Nc1cn(C)nc1-c1ccccn1 | > 150
Cn1cc(NC(=O)CCCCCCCCCCS)c(-c2ccccn2)n1 | > 150
O=C(CCCCCCCCCCO)Nc1cn(-c2ccccc2)nc1-c1ccccc1 | > 150
Cn1cc(NC(=O)c2ccccc2)c(-c2ccccn2)n1 | > 150
CCCCCCCCCCCC(=O)Nc1cn(-c2ccccc2)nc1-c1ccccc1 | 81
C[C@H](N)C(=O)Nc1cn(-c2ccccc2)nc1-c1ccccc1 | > 150
O=C(CCCCCCCCCCS)Nc1cn(-c2ccccc2)nc1-c1ccccc1 | 90
NCCCCCCCCCCCC(=O)Nc1cn(-c2ccccc2)nc1-c1ccccc1 | 77
O=C(Nc1cn(-c2ccccc2)nc1-c1ccccc1)c1ccccc1 | > 150

Source: ChEMBL document CHEMBL1157851, “Design and synthesis of novel 3,4-disubstituted pyrazoles for nanomedicine applications against malignant gliomas” (Eur J Med Chem, 2010)
